Data as given in ChEMBL document CHEMBL3525900, “Pharmacokinetics, distribution, and metabolism of [14C]sunitinib in rats, monkeys, and humans” (Drug Metab Dispos, 2012).

Assays:
[1] = system: Rattus norvegicus; test: Cmax as total radioactivity in female Sprague-Dawley rat plasma at 15 mg/kg, po administered as single dose by LC/MS/MS analysis; format: ADME, organism-based; set-up: dose 15 mg/kg, dosed compound name [14C]Sunitinib, route oral; settings: in vivo
Procedure, shortened: (§1)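 Single dose of [14C]sunitinib L-malate as free base, 50 µCi/kg. IV dose was 5 mg/kg by tail vein in 5 females. Oral dose was 15 mg/kg by gavage in 3 females and 3 males. Total radioactivity was by scintillation counting. […] Cmax was read from raw data, t½ by log-linear regression, AUC by linear trapezoidal rule.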

[2] = system: Brain; test: Drug concentration in female albino rat brain assessed as radioactivity per gram of tissue at 20 mg/kg administered as single dose via gastric gavage measured after 6 hrs by autoradiographic analysis; format: ADME, organism-based; set-up: dose 20 mg/kg, dosed compound name [14C]Sunitinib; settings: in vivo, po
Procedure, shortened: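 Sprague Dawley (albino) rats, ca 7-8 weeks old, received a single gastric-gavage dose of [14C]sunitinib L-malate at 20 mg/kg (15 mg freebase/kg, 100 µCi/kg). One animal per sex killed by CO2 at 3, 6, 24, 72 and 168 h, then frozen in CO2/hexane. 30 µm sagittal sections were cut and freeze-dried. Radioactivity per gram quantified by whole-body autoradiography using regression against standards. LOQ 0.04–0.06 µg freebase equiv/g.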

[3] = system: Heart; test: Drug concentration in male Lister Hooded pigmented rat heart assessed as radioactivity per gram of tissue at 20 mg/kg administered as single dose via gastric gavage measured after 24 hrs by autoradiographic analysis; format: ADME, organism-based; set-up: dose 20 mg/kg, dosed compound name [14C]Sunitinib; settings: in vivo, po
[4] = system: Liver; test: Drug concentration in male Lister Hooded pigmented rat liver assessed as radioactivity per gram of tissue at 20 mg/kg administered as single dose via gastric gavage measured after 24 hrs by autoradiographic analysis; format: ADME, organism-based; set-up: dose 20 mg/kg, dosed compound name [14C]Sunitinib; settings: in vivo, po
[5] = system: Large intestine; test: Drug concentration in male Lister Hooded pigmented rat large intestine assessed as radioactivity per gram of tissue at 20 mg/kg administered as single dose via gastric gavage measured after 168 hrs by autoradiographic analysis; format: ADME, organism-based; set-up: dose 20 mg/kg, dosed compound name [14C]Sunitinib; settings: in vivo, po
[6] = system: Stomach; test: Drug concentration in female albino rat stomach assessed as radioactivity per gram of tissue at 20 mg/kg administered as single dose via gastric gavage measured after 24 hrs by autoradiographic analysis; format: ADME, organism-based; set-up: dose 20 mg/kg, dosed compound name [14C]Sunitinib; settings: in vivo, po
[7] = system: Rattus norvegicus; test: Apparent terminal half life as total radioactivity in female Sprague-Dawley rat plasma at 15 mg/kg, po administered as single dose by LC/MS/MS analysis; format: ADME, organism-based; set-up: dose 15 mg/kg, dosed compound name [14C]Sunitinib, route oral; settings: in vivo; procedure, shortened: as §1
[8] = Drug concentration in female Lister Hooded pigmented rat skeletal muscle assessed as radioactivity per gram of tissue at 20 mg/kg administered as single dose via gastric gavage measured after 24 hrs by autoradiographic analysis; format: ADME, organism-based; set-up: dose 20 mg/kg, dosed compound name [14C]Sunitinib; settings: in vivo, po
Procedure, shortened: (§2)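 Lister Hooded (pigmented) rats, ca 7-8 weeks old, acclimated 7 days, given [14C]sunitinib L-malate by gastric gavage at 20 mg/kg (15 mg freebase/kg, 100 µCi/kg). One male and one female killed by CO2 at 24, 72, 168 and 336 h. Carcasses frozen in solid CO2/hexane and embedded in frozen cellulose. 30 µm sagittal cryosections were freeze-dried. Tissue radioactivity measured by quantitative whole-body autoradiography against calibration standards, with background subtracted.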

[9] = Drug concentration in female albino rat skeletal muscle assessed as radioactivity per gram of tissue at 20 mg/kg administered as single dose via gastric gavage measured after 3 hrs by autoradiographic analysis; format: ADME, organism-based; set-up: dose 20 mg/kg, dosed compound name [14C]Sunitinib; settings: in vivo, po
[10] = system: Heart; test: Drug concentration in female albino rat heart assessed as radioactivity per gram of tissue at 20 mg/kg administered as single dose via gastric gavage measured after 24 hrs by autoradiographic analysis; format: ADME, organism-based; set-up: dose 20 mg/kg, dosed compound name [14C]Sunitinib; settings: in vivo, po
Procedure, shortened: (§3)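 Sprague Dawley albino rats, ca 7-8 weeks old, dosed once by gastric gavage with [14C]sunitinib L-malate (15 mg freebase/kg, 100 µCi/kg). One male and one female killed by CO2 at 3, 6, 24, 72 and 168 h. Carcasses frozen in solid CO2/hexane, embedded and cut into 30 µm sagittal sections, then freeze-dried. Radioactivity quantified by whole-body autoradiography against standards by regression, background subtracted.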

[11] = Drug concentration in male albino rat eye assessed as radioactivity per gram of tissue at 20 mg/kg administered as single dose via gastric gavage measured after 24 hrs by autoradiographic analysis; format: ADME, organism-based; set-up: dose 20 mg/kg, dosed compound name [14C]Sunitinib; settings: in vivo, po
[12] = Drug concentration in male albino rat thyroid gland assessed as radioactivity per gram of tissue at 20 mg/kg administered as single dose via gastric gavage measured after 6 hrs by autoradiographic analysis; format: ADME, organism-based; set-up: dose 20 mg/kg, dosed compound name [14C]Sunitinib; settings: in vivo, po
[13] = Drug concentration in male albino rat pituitary gland assessed as radioactivity per gram of tissue at 20 mg/kg administered as single dose via gastric gavage measured after 72 hrs by autoradiographic analysis; format: ADME, organism-based; set-up: dose 20 mg/kg, dosed compound name [14C]Sunitinib; settings: in vivo, po
[14] = Drug concentration in male Lister Hooded pigmented rat eye assessed as radioactivity per gram of tissue at 20 mg/kg administered as single dose via gastric gavage measured after 72 hrs by autoradiographic analysis; format: ADME, organism-based; set-up: dose 20 mg/kg, dosed compound name [14C]Sunitinib; settings: in vivo, po
[15] = Drug concentration in female albino rat skeletal muscle assessed as radioactivity per gram of tissue at 20 mg/kg administered as single dose via gastric gavage measured after 24 hrs by autoradiographic analysis; format: ADME, organism-based; set-up: dose 20 mg/kg, dosed compound name [14C]Sunitinib; settings: in vivo, po
[16] = system: Liver; test: Drug concentration in female Lister Hooded pigmented rat liver assessed as radioactivity per gram of tissue at 20 mg/kg administered as single dose via gastric gavage measured after 72 hrs by autoradiographic analysis; format: ADME, organism-based; set-up: dose 20 mg/kg, dosed compound name [14C]Sunitinib; settings: in vivo, po; procedure, shortened: as §2
[17] = system: Liver; test: Drug concentration in male albino rat liver assessed as radioactivity per gram of tissue at 20 mg/kg administered as single dose via gastric gavage measured after 24 hrs by autoradiographic analysis; format: ADME, organism-based; set-up: dose 20 mg/kg, dosed compound name [14C]Sunitinib; settings: in vivo, po
[18] = Drug concentration in male albino rat bladder assessed as radioactivity per gram of tissue at 20 mg/kg administered as single dose via gastric gavage measured after 3 hrs by autoradiographic analysis; format: ADME, organism-based, Urinary bladder; set-up: dose 20 mg/kg, dosed compound name [14C]Sunitinib; settings: in vivo, po
[19] = Drug recovery in feces of female Sprague-Dawley rat at 15 mg/kg, po administered as single dose during 0 to 72 hrs by liquid scintillation counting; format: ADME, organism-based; set-up: dose 15 mg/kg, dosed compound name [14C]Sunitinib, route oral; settings: in vivo
[20] = Drug recovery in urine of female Sprague-Dawley rat at 15 mg/kg, po administered as single dose during 0 to 72 hrs by liquid scintillation counting; format: ADME, organism-based; set-up: dose 15 mg/kg, dosed compound name [14C]Sunitinib, route oral; settings: in vivo
[21] = Drug concentration in female Lister Hooded pigmented rat uveal tract assessed as radioactivity per gram of tissue at 20 mg/kg administered as single dose via gastric gavage measured after 24 hrs by autoradiographic analysis; format: ADME, organism-based; set-up: dose 20 mg/kg, dosed compound name [14C]Sunitinib; settings: in vivo, po; procedure, shortened: as §2
[22] = Drug recovery in feces of female Sprague-Dawley rat at 5 mg/kg, iv administered as single dose during 0 to 72 hrs by liquid scintillation counting; format: ADME, organism-based; set-up: dose 5 mg/kg, dosed compound name [14C]Sunitinib, route intravenous; settings: in vivo
[23] = system: Pancreas; test: Drug concentration in male Lister Hooded pigmented rat pancreas assessed as radioactivity per gram of tissue at 20 mg/kg administered as single dose via gastric gavage measured after 168 hrs by autoradiographic analysis; format: ADME, organism-based; set-up: dose 20 mg/kg, dosed compound name [14C]Sunitinib; settings: in vivo, po
[24] = Drug concentration in female albino rat salivary gland assessed as radioactivity per gram of tissue at 20 mg/kg administered as single dose via gastric gavage measured after 6 hrs by autoradiographic analysis; format: ADME, organism-based; set-up: dose 20 mg/kg, dosed compound name [14C]Sunitinib; settings: in vivo, po
[25] = system: Blood; test: Drug concentration in male albino rat blood assessed as radioactivity per gram of tissue at 20 mg/kg administered as single dose via gastric gavage measured after 24 hrs by autoradiographic analysis; format: ADME, organism-based; set-up: dose 20 mg/kg, dosed compound name [14C]Sunitinib; settings: in vivo, po
[26] = system: Kidney; test: Drug concentration in female albino rat kidney assessed as radioactivity per gram of tissue at 20 mg/kg administered as single dose via gastric gavage measured after 6 hrs by autoradiographic analysis; format: ADME, organism-based; set-up: dose 20 mg/kg, dosed compound name [14C]Sunitinib; settings: in vivo, po; procedure, shortened: as §3
[27] = system: Rattus norvegicus; test: AUC (0 to infinity) as total radioactivity in female Sprague-Dawley rat plasma at 5 mg/kg, iv administered as single dose by LC/MS/MS analysis; format: ADME, organism-based; set-up: dose 5 mg/kg, dosed compound name [14C]Sunitinib, route intravenous, time infinity; settings: in vivo; procedure, shortened: as §1
[28] = system: Adrenal; test: Drug concentration in male Lister Hooded pigmented rat adrenal assessed as radioactivity per gram of tissue at 20 mg/kg administered as single dose via gastric gavage measured after 336 hrs by autoradiographic analysis; format: ADME, organism-based; set-up: dose 20 mg/kg, dosed compound name [14C]Sunitinib; settings: in vivo, po

Cmax [1]: 2926 ngequiv/ml
Radiolabel recovery [2]: 0.43 ugequiv
Radiolabel recovery [3]: 0.43 ugequiv
Radiolabel recovery [4]: 2.09 ugequiv
Radiolabel recovery [5]: 0.06 ugequiv
Radiolabel recovery [6]: 1.21 ugequiv
t1/2 lambda z [7]: 9 h
Radiolabel recovery [8]: 0.25 ugequiv
Radiolabel recovery [9]: 3.97 ugequiv
Radiolabel recovery [10]: 0.73 ugequiv
Radiolabel recovery [11]: 0.08 ugequiv
Radiolabel recovery [12]: 18.76 ugequiv
Radiolabel recovery [13]: 2.7 ugequiv
Radiolabel recovery [14]: 23.98 ugequiv
Radiolabel recovery [15]: 0.33 ugequiv
Radiolabel recovery [16]: 0.32 ugequiv
Radiolabel recovery [17]: 1.7 ugequiv
Radiolabel recovery [18]: 3.22 ugequiv
Radiolabel recovery [19]: 71.1%
Radiolabel recovery [20]: 9.3%
Radiolabel recovery [21]: 124.52 ugequiv
Radiolabel recovery [22]: 77.2%
Radiolabel recovery [23]: 0.06 ugequiv
Radiolabel recovery [24]: 23.1 ugequiv
Radiolabel recovery [25]: 0.07 ugequiv
Radiolabel recovery [26]: 16.48 ugequiv
AUC [27]: 17427 ng.Eq.hr/ml
Radiolabel recovery [28]: 0.16 ugequiv
Compound: CCN(CC)CCNC(=O)c1c(C)[nH]c(/[14CH]=C2\C(=O)Nc3ccc(F)cc32)c1C.O=C(O)C[C@H](O)C(=O)O
